What was measured:
[1] = target: Human immunodeficiency virus type 1 integrase (Human immunodeficiency virus 1, UniProt Q7ZJM1); assay: Inhibition of HIV1 recombinant integrase by electrochemiluminescent-based high-throughput strand transfer assay
Summary of the method: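 Biotinylated, 3′-end-preprocessed donor DNA incubated 30 min at 37°C with 250 nM recombinant integrase; compound added, strand transfer started with ruthenium-labeled duplex target DNA, 60 min at 37°C; electrochemiluminescence read. IC50 as mean ± SD of ≥3 independent experiments, or single experiment where footnoted.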

[2] = Inhibition of HIV1 RNase H by FRET high-throughput assay; set-up: species or system Human immunodeficiency virus 1
Summary of the method: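 3′-fluorescein/5′-DABCYL RNA/DNA hybrid (0.16 nM) preincubated with compound; reaction started with 7.5 nM HIV-1 RNase H, 30 min at room temperature, EDTA quench, fluorescence intensity read. IC50 as mean ± SD of ≥3 independent experiments, or single experiment where footnoted.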

[3] = system: Human immunodeficiency virus 1; assay: Selectivity, ratio of IC50 for HIV1 recombinant integrase to IC50 for HIV1 RNase H
[4] = system: Human immunodeficiency virus 1; assay: Selectivity, ratio of IC50 for HIV1 RNase H to IC50 for HIV1 recombinant integrase
Summary of the method: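 Ratio of the IC50s from two assays run on the same compounds. Integrase: a biotinylated 3′-preprocessed donor DNA was preincubated 30 min at 37°C with 250 nM recombinant HIV-1 integrase. Compound was then added, ruthenium-labelled target DNA started strand transfer, 60 min at 37°C, electrochemiluminescent read-out. RNase H: 0.16 nM 3′-fluorescein/5′-DABCYL RNA/DNA hybrid with 7.5 nM enzyme, 30 min at room temperature, EDTA quench, FRET fluorescence.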

[5] = target: Human immunodeficiency virus type 1 integrase (Human immunodeficiency virus 1) (UniProt Q7ZJM1); assay: Selectivity for inhibition of HIV1 recombinant integrase strand transfer activity over 3'-end processing
Sequence of Human immunodeficiency virus type 1 integrase (Human immunodeficiency virus 1) (Q7ZJM1 as listed by the source): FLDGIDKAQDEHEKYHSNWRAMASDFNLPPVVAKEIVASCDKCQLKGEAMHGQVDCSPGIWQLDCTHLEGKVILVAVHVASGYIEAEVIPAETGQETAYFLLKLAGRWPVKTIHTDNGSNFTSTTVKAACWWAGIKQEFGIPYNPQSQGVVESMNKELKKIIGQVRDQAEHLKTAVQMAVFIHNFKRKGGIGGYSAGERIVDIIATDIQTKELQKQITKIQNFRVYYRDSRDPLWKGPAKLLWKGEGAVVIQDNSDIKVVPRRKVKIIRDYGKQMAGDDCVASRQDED

Sequence of Human immunodeficiency virus type 1 integrase (Q7ZJM1 whole entry): as the sequence (Q7ZJM1 as listed by the source) above

| Compound | IC50 [1] [µM] | IC50 [2] [µM] | Ratio IC50 [3] | fold change (FC) [5] | Ratio IC50 [4] |
| --- | --- | --- | --- | --- | --- |
| COC(=O)Oc1cc2c(c(O)c1C)C(=O)c1c(OC)c3c(c(O)c1C2=O)-c1c(cc2cnn(-c4ccccc4)c(=O)c2c1O)CC3 | 200 | 1.43 | 100 | – | – |
| COc1c2c(c(O)c3c1C(=O)c1c(cc(O)c(C)c1O)C3=O)-c1c(cc3c(c1O)C(=O)N1c4ccccc4SC31)CC2 (centres undefined) | 96 | 0.31 | 10 | – | 100 |
| COc1c2c(c(O)c3c1C(=O)c1c(cc(O)c(C)c1O)C3=O)-c1c(cc(/C=N/NC(C)(C)C)c(C(=O)O)c1O)CC2 | 122 | 0.69 | > 100 | – | – |
| CCCn1ncc2cc3c(c(O)c2c1=O)-c1c(O)c2c(c(OC)c1CC3)C(=O)c1c(cc(OC(=O)OC)c(C)c1OC(C)=O)C2=O | > 333 | 8.98 | – | – | – |
| COc1c2c(c(O)c3c1C(=O)c1c(cc(O)c(C)c1O)C3=O)-c1c(cc(/C=N/NC(=O)c3ccccc3)c(C(=O)O)c1O)CC2 | 14.6 | 3.1 | – | – | – |
| COc1c2c(c(O)c3c1C(=O)c1c(cc(O)c(C)c1O)C3=O)-c1c(cc3c(c1O)C(=O)N(N(C)C)C3O)CC2 (centres undefined) | 7.7 | 6.97 | – | – | – |
| COc1c2c(c(O)c3c1C(=O)c1c(cc(O)c(C)c1O)C3=O)-c1c(cc(/C=N/C34CC5CC(CC(C5)C3)C4)c(C(=O)O)c1O)CC2 | 37 | 9.41 | – | – | – |
| COc1c2c(c(O)c3c1C(=O)c1c(cc(O)c(C)c1O)C3=O)-c1c(cc3c(c1O)C(=O)N1c4ccccc4CNC31)CC2 (centres undefined) | 108 | 0.78 | 100 | – | – |
| COc1c2c(c(O)c3c1C(=O)c1c(cc(O)c(C)c1O)C3=O)-c1c(cc3c(c1O)C(=O)N1C(C(=O)O)CSC31)CC2 (centres undefined) | 20 | 15.7 | – | – | – |
| CCCn1ncc2cc3c(c(OC(C)=O)c2c1=O)-c1c(c(OC)c2c(c1OC(C)=O)C(=O)c1cc(OC(C)=O)c(C)c(OC(C)=O)c1C2=O)CC3 | > 333 | 10.5 | – | – | – |
| COc1c2c(c(O)c3c1C(=O)c1c(cc(O)c(C)c1O)C3=O)-c1c(cc(C(=O)O)c(C(=O)O)c1O)CC2 | 13.2 | 3.48 | – | – | – |
| COc1c2c(c(OC(C)=O)c3c1C(=O)c1c(cc(OC(C)=O)c(C)c1OC(C)=O)C3=O)-c1c(cc3cnn(-c4ccccc4)c(=O)c3c1OC(C)=O)CC2 | > 333 | 3.14 | 100 | – | – |
| COc1c2c(c(O)c3c1C(=O)c1c(cc(O)c(C)c1O)C3=O)-c1c(cc(C3NCc4ccccc4N3)c(C(=O)O)c1O)CC2 (centres undefined) | 40 | 5.86 | – | – | – |
| COc1c2c(c(O)c3c1C(=O)c1c(cc(O)c(C)c1O)C3=O)-c1c(cc(/C=N/NS(=O)(=O)c3ccc(C)cc3)c(C(=O)O)c1O)CC2 | 22 | 5.88 | – | – | – |
| COc1c2c(c(O)c3c1C(=O)c1c(cc(O)c(C)c1O)C3=O)-c1c(cc3c(c1O)C(=O)N1CCCNC31)CC2 (centres undefined) | 56 | 7.16 | – | – | – |
| COc1c2c(c(OCc3ccccc3)c3c1C(=O)c1c(cc(OCc4ccccc4)c(C)c1OCc1ccccc1)C3=O)-c1c(cc3cnn(CC(=O)O)c(=O)c3c1OCc1ccccc1)CC2 | 106 | 22.4 | – | – | – |

Further compounds by falling IC50 [1], results first:

| IC50 [1] [µM] | IC50 [2] [µM] | Ratio IC50 [3] | fold change (FC) [5] | Compound | Ratio IC50 [4] |
| --- | --- | --- | --- | --- | --- |
| 12.5 | 10.1 | – | – | CO/N=C/c1cc2c(c(O)c1C(=O)O)-c1c(O)c3c(c(OC)c1CC2)C(=O)c1c(cc(O)c(C)c1O)C3=O | – |
| 6.34 | 8.96 | – | – | CCCn1ncc2cc3c(c(O)c2c1=O)-c1c(O)c2c(c(OC)c1CC3)C(=O)c1c(cc(O)c(C)c1O)C2=O | – |
| 6.28 | 8.63 | – | – | COc1c2c(c(O)c3c1C(=O)c1c(cc(O)c(C)c1O)C3=O)-c1c(cc3cnn(CCOC(C)=O)c(=O)c3c1O)CC2 | – |
| 6.09 | 3.54 | – | – | COc1c2c(c(O)c3c1C(=O)c1c(cc(O)c(C)c1O)C3=O)-c1c(cc(/C=N/NC(=O)c3ccccc3O)c(C(=O)O)c1O)CC2 | – |
| 4.62 | 10.2 | – | – | COc1c2c(c(O)c3c1C(=O)c1c(cc(O)c(C)c1O)C3=O)-c1c(cc3cnn(CC(=O)O)c(=O)c3c1O)CC2 | – |
| 4.06 | 4.06 | – | – | COc1c2c(c(O)c3c1C(=O)c1c(cc(O)c(C)c1O)C3=O)-c1c(cc3cn[nH]c(=O)c3c1O)CC2 | – |
| 3.45 | 9.11 | – | – | COc1c2c(c(O)c3c1C(=O)c1c(cc(O)c(C)c1O)C3=O)-c1c(cc3cnn(-c4ccc(C(=O)O)cc4)c(=O)c3c1O)CC2 | – |
| 3.15 | 5.65 | – | – | COc1c2c(c(O)c3c1C(=O)c1c(cc(O)c(C)c1O)C3=O)-c1c(cc(/C=N/NC(=N)N)c(C(=O)O)c1O)CC2 | – |
| 3.02 | 5.28 | – | – | COc1c2c(c(O)c3c1C(=O)c1c(cc(O)c(C)c1O)C3=O)-c1c(cc3cnn(C(=N)N)c(=O)c3c1O)CC2 | – |
| 2.67 | 2.11 | – | – | CCOC(=O)Cn1ncc2cc3c(c(O)c2c1=O)-c1c(O)c2c(c(OC)c1CC3)C(=O)c1c(cc(O)c(C)c1O)C2=O | – |
| 2.2 | 14 | – | – | COc1c2c(c(O)c3c1C(=O)c1c(cc(O)c(C)c1O)C3=O)-c1c(cc(/C=N/Nc3ccc([N+](=O)[O-])cc3)c(C(=O)O)c1O)CC2 | – |
| 0.41 | 2.58 | – | 20 | COc1c2c(c(O)c3c1C(=O)c1c(cc(O)c(C)c1O)C3=O)-c1c(cc3cnn(-c4ccccc4)c(=O)c3c1O)CC2 | 100 |
